Our source for the IC50 values is ChEMBL document CHEMBL4316636, “Tetrandraxanthones A-I, Prenylated and Geranylated Xanthones from the Stem Bark of Garcinia tetrandra” (J Nat Prod, 2019).

Holding throughout (type): functional, cell-based
One assay concerns HepG2. Briefly: Cytotoxicity in human HepG2 cells incubated for 72 hrs by MTT assay. The conditions noted are these: HepG2, 72 h. Put shortly: (§1)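 MTT colorimetric read-out after 72 h incubation of tumour cells: Hep G2 hepatocellular carcinoma, HeLa S3 cervix adenocarcinoma, MCF-7 breast adenocarcinoma, HT-29 colon adenocarcinoma, and KB epidermoid carcinoma. IC50 is given as the mean ± SD of three experiments, with doxorubicin as the positive control. HeLa S3 and KB were screened first.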

In the next assay the test system is HeLa S3. Kind of assay: Cytotoxicity in human HeLaS3 cells incubated for 72 hrs by MTT assay. Particulars: HeLa S3, 72 h. In outline: as §1
Background: Formazan colour is commonly taken as a measure of viable cells.

The next assay deals with KB. Briefly: Cytotoxicity in human KB cells incubated for 72 hrs by MTT assay. Put shortly: as §1
The next assay relates to HT-29. Kind of assay: Cytotoxicity in human HT-29 cells incubated for 72 hrs by MTT assay. The conditions noted are these: HT-29, 72 h. In outline: as §1
The next assay concerns MCF7. Briefly: Cytotoxicity in human MCF7 cells incubated for 72 hrs by MTT assay. The conditions noted are these: MCF7, 72 h. Put shortly:
as §1

The IC50 is the midpoint of a concentration-inhibition curve.

Consider `COc1c(O)cc2oc3cc(O)cc(O)c3c(=O)c2c1CC=C(C)C`, for which the IC50 in the assay on HepG2, in the assay with HeLa S3, in the assay on KB, in the assay with HT-29 and in the assay with MCF7 was above 10 µM throughout.
As for `COc1c(O)cc2oc3cc4c(c(O)c3c(=O)c2c1CCC(C)(C)O)CCC(C)(C)O4`, the IC50 in the assay with HepG2, in the assay on HeLa S3, in the assay on KB, with HT-29 and in the assay with MCF7 was above 10 µM throughout.
Turning to `O=c1c2cc(O)c(O)cc2oc2cc(O)cc(O)c12`, the IC50 with HepG2, in the assay with HeLa S3, in the assay with KB, with HT-29 and with MCF7 was above 10 µM throughout.
As to `O=c1c2cc(O)ccc2oc2cc(O)cc(O)c12`, the IC50 in the assay on HepG2, in the assay with HeLa S3, with KB, in the assay on HT-29 and in the assay with MCF7 was above 10 µM throughout.
In the case of `O=c1c2cc(O)ccc2oc2cccc(O)c12`, the IC50 in the assay on HepG2, with HeLa S3, in the assay on KB, in the assay with HT-29 and with MCF7 was above 10 µM throughout.
`COc1c(O)ccc2c(=O)c3c(O)c4c(cc3oc12)OC(C)(C)C=C4`: the IC50 in the assay with HepG2, in the assay with HeLa S3, in the assay with KB, in the assay on HT-29 and in the assay on MCF7 was above 10 µM in each case.
As for `COc1c(O)cc2oc3cc(O)cc(O)c3c(=O)c2c1CC1=C(C)CCCC1(C)C`, the IC50 in the assay on HepG2, in the assay on HeLa S3, in the assay on KB, in the assay on HT-29 and with MCF7 was above 10 µM each time.
With `CC1(C)CCc2c(cc3oc4ccc(O)cc4c(=O)c3c2O)O1`, the IC50 with HepG2, in the assay with HeLa S3, in the assay on KB, in the assay on HT-29 and with MCF7 was above 10 µM throughout.
As to `C=C1CCCC(C)(C)C1Cc1c(OC)c(O)cc2oc3cc(O)cc(O)c3c(=O)c12` (stereo not given), the IC50 in the assay with HepG2, in the assay on HeLa S3, in the assay with KB, in the assay on HT-29 and with MCF7 was above 10 µM throughout.
Regarding `COc1c(O)cc2oc3c4c(cc(O)c3c(=O)c2c1CC=C(C)C)OC(C)(CCC=C(C)C)C=C4` (stereo not given), the IC50 with HepG2, with HeLa S3, in the assay on KB, in the assay with HT-29 and in the assay with MCF7 was above 10 µM throughout.
With `COc1c(O)cc2oc3c(CC=C(C)C)c(O)cc(O)c3c(=O)c2c1CCC(C)(O)CCC=C(C)C` (stereo not given), the IC50 in the assay on HepG2 was above 10 µM; in the assay with HeLa S3, above 10 µM; in the assay on KB, 7.1 µM; in the assay with HT-29 it was above 10 µM; in the assay on MCF7, 8.8 µM.
For the compound `COc1c(OC)c(OC)c2c(=O)c3c(O)c4c(cc3oc2c1OC)OC(C)(C)C=C4`, the IC50 with HepG2, with HeLa S3, in the assay on KB, in the assay with HT-29 and with MCF7 was above 10 µM in each case.
Turning to `COc1c(O)cc2oc3c(C/C=C(\C)CCC=C(C)C)c(O)cc(O)c3c(=O)c2c1CC=C(C)C`, the IC50 with HepG2 was above 10 µM; with HeLa S3, 5.8 µM; in the assay with KB it was 4.9 µM; in the assay on HT-29 it was above 10 µM; in the assay on MCF7, 4.3 µM.
As to `COc1c(O)cc2oc3c(C/C=C(\C)CCC=C(C)C)c(O)cc(O)c3c(=O)c2c1CCC(C)(C)O`, the IC50 in the assay with HepG2, with HeLa S3, in the assay on KB, with HT-29 and in the assay on MCF7 was above 10 µM in each case.
As to `COc1c(O)cc2oc3c(C/C=C(\C)CCC=C(C)C)c(O)c(CC=C(C)C)c(O)c3c(=O)c2c1CC=C(C)C`, the half-inhibitory concentration (IC50) with HepG2, in the assay on HeLa S3, in the assay with KB, in the assay with HT-29 and with MCF7 was above 10 µM in each case.
As to `COc1c(O)cc2oc3cc(O)cc(O)c3c(=O)c2c1CCC1(C)CCCC(C)(C)O1` (stereo not given), the IC50 in the assay with HepG2, with HeLa S3, with KB, with HT-29 and in the assay on MCF7 was above 10 µM each time.
Turning to `COc1c(O)cc2oc3c(CC=C(C)C)c(O)cc(O)c3c(=O)c2c1CC=C(C)C`, the IC50 in the assay with HepG2, in the assay with HeLa S3, in the assay with KB, with HT-29 and in the assay on MCF7 was above 10 µM each time.
Take `O=c1c2ccc(O)c(O)c2oc2cc(O)cc(O)c12`: the IC50 in the assay on HepG2, with HeLa S3, with KB, with HT-29 and in the assay on MCF7 was above 10 µM in each case.
`COc1c(O)cc2oc3c(CC=C(C)C)c(O)cc(O)c3c(=O)c2c1C/C=C(\C)CCC=C(C)C`: the IC50 is above 10 µM with HepG2; 9 µM with HeLa S3; 7.1 µM in the assay on KB; above 10 µM with HT-29; 7 µM in the assay with MCF7.
Take `COc1c(O)cc2oc3cc(O)cc(O)c3c(=O)c2c1CCC(C)(O)CCC=C(C)C` (stereo not given): the IC50 with HepG2, in the assay on HeLa S3, with KB, with HT-29 and in the assay on MCF7 was above 10 µM in each case.
On to `COc1c(O)cc2oc3c4c(cc(O)c3c(=O)c2c1C/C=C(\C)CCC=C(C)C)OC(C)(C)C=C4`, for which the IC50 in the assay on HepG2, with HeLa S3, with KB, in the assay on HT-29 and with MCF7 was above 10 µM in each case.
Take `COc1c(O)c(OC)c2oc3cc4c(c(O)c3c(=O)c2c1OC)C=CC(C)(C)O4`: the IC50 with HepG2, with HeLa S3, in the assay on KB, in the assay on HT-29 and with MCF7 was above 10 µM each time.
`COc1c(O)cc2oc3cc4c(c(O)c3c(=O)c2c1CC=C(C)C)CCC(C)(C)O4`: the IC50 in the assay on HepG2, in the assay on HeLa S3, in the assay with KB, in the assay on HT-29 and in the assay with MCF7 was above 10 µM in each case.
`COc1c(O)cc2oc3cc(O)cc(O)c3c(=O)c2c1C/C=C(\C)CCCC(C)(C)O` [BUTYRAXANTHONE D]: the IC50 in the assay on HepG2, in the assay with HeLa S3, in the assay with KB, in the assay with HT-29 and in the assay on MCF7 was above 10 µM throughout.
For `COc1cccc2c1C(=O)c1c(O)c3c(c(O)c1C2=O)C[C@@](O)(C(=O)CO)C[C@@H]3O[C@H]1C[C@H](N)[C@H](O)[C@H](C)O1` [DOXORUBICIN], the IC50 came to 1.43 µM in the assay with HepG2; 0.12 µM in the assay with HeLa S3; 0.01 µM in the assay on KB; 0.34 µM with HT-29; 0.49 µM with MCF7.
As to `COc1c(O)cc2oc3cc(O)c(CC=C(C)C)c(O)c3c(=O)c2c1CCC(C)(C)O` [GARCINONE D], the IC50 with HepG2, in the assay on HeLa S3, with KB, in the assay on HT-29 and in the assay on MCF7 was above 10 µM each time.
In the case of `C=CC(C)(C)c1c2c(c(O)c3c(=O)c4ccc(O)c(O)c4oc13)C=CC(C)(C)O2` [MACLURAXANTHONE], the IC50 in the assay with HepG2 was above 10 µM; with HeLa S3, 6.7 µM; with KB it was 7.4 µM; in the assay with HT-29 it was above 10 µM; in the assay with MCF7, above 10 µM.
For `COc1c(O)cc2oc3cc4c(c(O)c3c(=O)c2c1CC=C(C)C)C=CC(C)(C)O4` [MANGOSTANIN], the IC50 in the assay with HepG2 came to 3.4 µM; with HeLa S3, 1.9 µM; in the assay on KB, 1.7 µM; in the assay on HT-29, 1.6 µM; in the assay on MCF7 it was 1.9 µM.
Consider `COc1c(O)cc2oc3cc(O)c(CC=C(C)C)c(O)c3c(=O)c2c1CC=C(C)C` [MANGOSTIN], for which the IC50 in the assay with HepG2, in the assay with HeLa S3, in the assay with KB, with HT-29 and in the assay on MCF7 was above 10 µM each time.
Consider `C=CC(C)(C)c1c(OC)c(CC=C(C)C)c(O)c2c(=O)c3ccc(O)c(O)c3oc12` [NIGROLINEAXANTHONE E], for which the IC50 in the assay on HepG2, in the assay with HeLa S3, with KB, with HT-29 and with MCF7 was above 10 µM in each case.
For `COc1c(O)cc2oc3cc(O)cc(O)c3c(=O)c2c1C/C=C(\C)CCC=C(C)C` [RUBRAXANTHONE], the IC50 in the assay on HepG2, with HeLa S3, in the assay on KB, in the assay with HT-29 and in the assay on MCF7 was above 10 µM throughout.
